Measurements: ChEMBL document CHEMBL4229364, “Structure-activity relationships of 2, 4-disubstituted pyrimidines as dual ERα/VEGFR-2 ligands with anti-breast cancer activity” (Eur J Med Chem, 2018)

biological target: T1, Vascular endothelial growth factor receptor 2 (Homo sapiens, UniProt P35968); assay: Inhibition of VEGFR2 (unknown origin) using TK substrate after 1 hr by HTRF assay; conditions: not given
T1 sequence (P35968 whole entry): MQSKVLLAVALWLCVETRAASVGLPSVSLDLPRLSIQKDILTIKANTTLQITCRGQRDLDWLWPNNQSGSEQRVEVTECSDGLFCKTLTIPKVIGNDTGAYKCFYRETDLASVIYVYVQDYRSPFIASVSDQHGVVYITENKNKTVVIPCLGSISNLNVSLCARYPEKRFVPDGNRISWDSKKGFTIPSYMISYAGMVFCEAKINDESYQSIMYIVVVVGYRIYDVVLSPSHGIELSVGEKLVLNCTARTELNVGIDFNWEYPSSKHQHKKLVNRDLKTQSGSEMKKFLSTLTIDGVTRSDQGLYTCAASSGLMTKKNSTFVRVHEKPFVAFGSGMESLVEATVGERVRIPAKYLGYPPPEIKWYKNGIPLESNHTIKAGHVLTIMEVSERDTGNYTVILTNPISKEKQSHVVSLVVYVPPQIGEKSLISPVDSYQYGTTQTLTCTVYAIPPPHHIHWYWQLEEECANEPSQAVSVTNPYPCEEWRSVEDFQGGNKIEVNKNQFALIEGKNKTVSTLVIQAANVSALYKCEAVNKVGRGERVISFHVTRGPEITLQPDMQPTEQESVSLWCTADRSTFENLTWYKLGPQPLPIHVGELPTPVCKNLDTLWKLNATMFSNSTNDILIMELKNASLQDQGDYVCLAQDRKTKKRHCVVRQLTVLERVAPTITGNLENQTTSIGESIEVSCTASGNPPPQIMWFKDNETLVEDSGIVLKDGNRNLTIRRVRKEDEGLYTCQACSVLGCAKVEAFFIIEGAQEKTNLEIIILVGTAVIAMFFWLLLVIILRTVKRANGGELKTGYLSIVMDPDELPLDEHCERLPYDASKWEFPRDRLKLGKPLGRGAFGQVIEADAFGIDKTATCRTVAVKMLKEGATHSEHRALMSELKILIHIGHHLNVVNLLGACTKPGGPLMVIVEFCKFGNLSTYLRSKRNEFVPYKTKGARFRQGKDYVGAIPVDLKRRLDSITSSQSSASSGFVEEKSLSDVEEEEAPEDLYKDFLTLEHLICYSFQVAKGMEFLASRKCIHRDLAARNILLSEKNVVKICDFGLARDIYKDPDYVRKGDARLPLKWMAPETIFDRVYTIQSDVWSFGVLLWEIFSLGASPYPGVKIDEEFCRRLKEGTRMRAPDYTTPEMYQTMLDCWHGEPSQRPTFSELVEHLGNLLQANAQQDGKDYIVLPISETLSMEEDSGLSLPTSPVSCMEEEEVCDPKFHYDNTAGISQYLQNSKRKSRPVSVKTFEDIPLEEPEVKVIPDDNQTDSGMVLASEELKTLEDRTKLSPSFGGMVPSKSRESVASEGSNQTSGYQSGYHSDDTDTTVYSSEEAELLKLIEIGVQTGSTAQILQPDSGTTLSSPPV

IC50 [µM]	SMILES
> 1	COc1ccc(-c2nc(Cl)c(-c3ccccc3)c(Oc3ccc(OCCN4CCCC4)cc3)n2)cc1
0.203	COc1ccc(-c2nc(Cl)c(-c3ccccc3)c(Nc3ccc(NC(=O)CN4CCCC4)cc3)n2)cc1
> 1	CCN(CC)CCOc1ccc(Oc2cc(Cl)nc(-c3ccc(OC)cc3)n2)cc1
> 1	COc1ccc(-c2nc(Cl)cc(Nc3ccc(NC(=O)CN4CCCC4)cc3)n2)cc1
> 1	COc1ccc(-c2nc(Cl)c(-c3ccccc3)c(Nc3ccc(OCCN4CCCC4)cc3)n2)cc1
> 1	COc1ccc(-c2nc(Cl)cc(Nc3ccc(OCCN(C)C)cc3)n2)cc1

biological target: T2, Estrogen receptor (Homo sapiens, UniProt P03372); assay: Displacement of Fluormone ES2 Green from full length human ER-alpha expressed in insect cells after 2 hrs by fluorescence polarization assay; conditions: not given
T2 sequence (P03372 whole entry): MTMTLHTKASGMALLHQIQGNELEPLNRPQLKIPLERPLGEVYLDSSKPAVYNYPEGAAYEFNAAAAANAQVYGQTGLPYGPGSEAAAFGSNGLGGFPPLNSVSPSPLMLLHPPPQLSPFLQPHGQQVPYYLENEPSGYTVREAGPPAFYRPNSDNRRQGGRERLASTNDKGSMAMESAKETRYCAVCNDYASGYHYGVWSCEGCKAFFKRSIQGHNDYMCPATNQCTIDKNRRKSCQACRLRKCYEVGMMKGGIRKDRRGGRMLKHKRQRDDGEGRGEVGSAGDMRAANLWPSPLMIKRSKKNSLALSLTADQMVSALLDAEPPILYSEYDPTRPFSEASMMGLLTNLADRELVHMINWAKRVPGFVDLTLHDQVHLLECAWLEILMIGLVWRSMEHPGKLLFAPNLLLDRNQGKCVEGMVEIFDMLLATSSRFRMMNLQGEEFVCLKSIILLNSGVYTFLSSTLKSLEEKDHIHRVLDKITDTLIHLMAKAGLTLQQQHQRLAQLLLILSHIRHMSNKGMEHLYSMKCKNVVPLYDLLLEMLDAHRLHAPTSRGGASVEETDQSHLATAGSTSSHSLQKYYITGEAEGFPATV

IC50 [µM]	SMILES
2.17	COc1ccc(-c2nc(Cl)c(-c3ccccc3)c(Oc3ccc(OCCN4CCCC4)cc3)n2)cc1
5.13	CCN(CC)CCOc1ccc(Oc2cc(Cl)nc(-c3ccc(OC)cc3)n2)cc1
2.86	COc1ccc(-c2nc(Cl)cc(Nc3ccc(NC(=O)CN4CCCC4)cc3)n2)cc1

tested on: Ishikawa; assay: Antiproliferative activity against human Ishikawa cells after 48 hrs by MTT assay; type: functional, cell-based; conditions: not given
Outline: (§1)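 MTT assay. Cells were grown in RPMI1640 with 10% FBS and penicillin/streptomycin at 37°C, 5% CO2, seeded at 1×10^5/mL and rested 24 h. Compound was added at 4×10^-5 to 1×10^-6 mol/L for 48 h; controls received 1% DMSO. MTT (5 mg/mL) was added for 4 h in the dark and the formazan dissolved in DMSO. A490 was read and IC50 derived.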

SMILES	IC50 [µM]
COc1ccc(-c2nc(Cl)c(-c3ccccc3)c(Oc3ccc(OCCN4CCCC4)cc3)n2)cc1	14.1
COc1ccc(-c2nc(Cl)c(-c3ccccc3)c(Nc3ccc(NC(=O)CN4CCCC4)cc3)n2)cc1	> 40
CCN(CC)CCOc1ccc(Oc2cc(Cl)nc(-c3ccc(OC)cc3)n2)cc1	24.9
COc1ccc(-c2nc(Cl)cc(Nc3ccc(NC(=O)CN4CCCC4)cc3)n2)cc1	18.4
COc1ccc(-c2nc(Cl)c(-c3ccccc3)c(Nc3ccc(OCCN4CCCC4)cc3)n2)cc1	3.81
COc1ccc(-c2nc(Cl)cc(Nc3ccc(OCCN(C)C)cc3)n2)cc1	5.67

tested on: MCF7; assay: Antiproliferative activity against human MCF7 cells after 48 hrs by MTT assay; type: functional, cell-based; conditions: MCF7, 48 h; outline: as §1

IC50 [µM]	SMILES
32.4	COc1ccc(-c2nc(Cl)c(-c3ccccc3)c(Oc3ccc(OCCN4CCCC4)cc3)n2)cc1
> 40	COc1ccc(-c2nc(Cl)c(-c3ccccc3)c(Nc3ccc(NC(=O)CN4CCCC4)cc3)n2)cc1
49.6	CCN(CC)CCOc1ccc(Oc2cc(Cl)nc(-c3ccc(OC)cc3)n2)cc1
23.4	COc1ccc(-c2nc(Cl)cc(Nc3ccc(NC(=O)CN4CCCC4)cc3)n2)cc1
7.84	COc1ccc(-c2nc(Cl)c(-c3ccccc3)c(Nc3ccc(OCCN4CCCC4)cc3)n2)cc1
3.54	COc1ccc(-c2nc(Cl)cc(Nc3ccc(OCCN(C)C)cc3)n2)cc1

biological target: T1, Vascular endothelial growth factor receptor 2; conditions: at 10 µM

inhibition [%]	SMILES
75.3	COc1ccc(-c2nc(Cl)c(-c3ccccc3)c(Oc3ccc(OCCN4CCCC4)cc3)n2)cc1
87.3	COc1ccc(-c2nc(Cl)c(-c3ccccc3)c(Nc3ccc(NC(=O)CN4CCCC4)cc3)n2)cc1
80	CCN(CC)CCOc1ccc(Oc2cc(Cl)nc(-c3ccc(OC)cc3)n2)cc1
61.3	COc1ccc(-c2nc(Cl)cc(Nc3ccc(NC(=O)CN4CCCC4)cc3)n2)cc1
49.4	COc1ccc(-c2nc(Cl)c(-c3ccccc3)c(Nc3ccc(OCCN4CCCC4)cc3)n2)cc1
40	COc1ccc(-c2nc(Cl)cc(Nc3ccc(OCCN(C)C)cc3)n2)cc1

tested on: HUVEC; assay: Antiproliferative activity against HUVEC after 48 hrs by MTT assay; type: functional, cell-based; conditions: Homo sapiens; outline: as §1

SMILES	IC50 [µM]
COc1ccc(-c2nc(Cl)c(-c3ccccc3)c(Oc3ccc(OCCN4CCCC4)cc3)n2)cc1	10.6
COc1ccc(-c2nc(Cl)c(-c3ccccc3)c(Nc3ccc(NC(=O)CN4CCCC4)cc3)n2)cc1	> 40
CCN(CC)CCOc1ccc(Oc2cc(Cl)nc(-c3ccc(OC)cc3)n2)cc1	23.3
COc1ccc(-c2nc(Cl)cc(Nc3ccc(NC(=O)CN4CCCC4)cc3)n2)cc1	4.82
COc1ccc(-c2nc(Cl)c(-c3ccccc3)c(Nc3ccc(OCCN4CCCC4)cc3)n2)cc1	5.02
COc1ccc(-c2nc(Cl)cc(Nc3ccc(OCCN(C)C)cc3)n2)cc1	6.31
